Results collected from several papers.
Each line is one published result; the experiments were not run side by side.
Observed: cell growth or viability

CC[S+]([O-])c1nc(-c2ccccc2)cc(C(F)(F)F)n1 (stereo not shown) — CC50 (HEK-293T; ATP luminescence; 24 h): > 60 µM
COc1ccccc1C(=O)/C=C/c1cn(Cc2cn(-c3ccnc4cc(Cl)ccc34)nn2)c2ccccc12 — viability (HepG2; MTT; 100 µM, 24 h): > 90%
CCS(=O)(=O)c1nc(C2CC2)cc(C(F)(F)F)n1 — CC50 (HEK-293T; ATP luminescence; 24 h): 29 µM
O[C@@H](CN1CCN(C(c2ccccc2)c2ccccc2)CC1)c1cc(Cl)cc2c1-c1ccc(Cl)cc1C2 — CC50 (HepG2; 48 h): > 50 µM
O=C(Cc1csc(NC(=O)c2cc3ccccc3[nH]2)n1)NN=Cc1cccc2ccccc12 (mixture of isomers) — IC50 (HepG2; MTT): 36 µM
Clc1ccc(OC2=CC(c3ccc[nH]3)=N/C2=C\NC23CC4CC(CC(C4)C2)C3)cc1 — IC50 (HepG2; MTT; 48 h): 14.5 µM
CCCCNCC(O)c1cc(Cl)cc2c1-c1ccc(Cl)cc1C2 (racemic) — CC50 (HepG2; 48 h): 6.4 µM
COc1ccc2[nH]c(C(=O)Nc3nc(CC(=O)NN=Cc4cccc5ccccc45)cs3)cc2c1 (mixture of isomers) — IC50 (HepG2; MTT): 24.2 µM
CCSc1nc(C2CC2)cc(C(F)(F)F)n1 — CC50 (HEK-293T; ATP luminescence; 24 h): > 60 µM
O[C@@H](CNCCN1CCN(C(c2ccccc2)c2ccccc2)CC1)c1cc(Cl)cc2c1-c1ccc(Cl)cc1C2 — CC50 (HepG2; MTT; 72 h): 27.1 µM
